Test results: ChEMBL document CHEMBL1156453, “Cellular characterization of a novel focal adhesion kinase inhibitor” (J Biol Chem, 2007)

Tests used:
[1] = Inhibition of 10% serum-stimulated cell migration of rat REF52 cells at 1.0 uM pretreated for 30 mins measured after 6 hrs by transwell assay relative to control; type: functional
Summary of the method: (§1)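 Modified Boyden transwell, 8-μm pores. REF52 cells (1 × 10⁵) pretreated 30 min with inhibitor, which stayed in both chambers. Attractant was 10% FBS in the lower chamber, or membrane underside coated with 1.5 μg/ml fibronectin overnight at 4 °C under serum-free DMEM. Migration 6 h at 37 °C. Underside cells fixed, crystal-violet stained and counted in four fields. Triplicates normalized to untreated control; ANOVA then t-tests.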

[2] = Inhibition of fibronectin-stimulated cell migration of rat REF52 cells at 1.0 uM pretreated for 30 mins measured after 6 hrs by transwell assay relative to control; type: functional; summary of the method: as §1
[3] = Inhibition of 10% serum-stimulated cell migration of rat REF52 cells at 10 uM pretreated for 30 mins measured after 6 hrs by transwell assay relative to control; type: functional; summary of the method: as §1
[4] = Inhibition of fibronectin-stimulated cell migration of rat REF52 cells at 10 uM pretreated for 30 mins measured after 6 hrs by transwell assay relative to control; type: functional; summary of the method: as §1
[5] = Inhibition of cell migration of rat REF52 cells assessed as reduction in rate of movement of cell into wound at 1 uM by wound healing assay in presence of 10% serum; type: functional; design: scale not given: the % may be the effect or the level left
Summary of the method: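 Confluent REF52 monolayers wounded with a pipette tip, with inhibitor added at wounding. Starting 1 h later, cells filmed for 9 h at 37 °C by DIC time-lapse microscopy. Nuclei of single cells tracked, and speed taken as track length divided by total movie time.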

NIH3T3 = assay: Inhibition of focal adhesion turnover in wounded mouse NIH3T3 cells expressing GFP-paxillin assessed as average adhesion life-time at 1 uM by TIRF microscopy; type: functional
[6] = molecular target: Protein-tyrosine kinase 2-beta (Homo sapiens, UniProt Q14289); assay: Inhibition of Pyk2
Summary of the method: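 Recombinant Pyk2 was run in parallel with the FAK kinase assay. That assay measures phosphorylation of a poly(Glu/Tyr) (4:1) substrate in an ELISA read with anti-phosphotyrosine (PY20) and an HRP secondary. Compounds were serially diluted at ½-log steps from a 1 μm top concentration, each concentration was run in triplicate, and IC50 was fitted by the Hill slope model.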

[7] = molecular target: Tyrosine-protein kinase ABL1 (Homo sapiens) (UniProt P00519); assay: Inhibition of human Abl at 1 uM
[8] = Inhibition of ACK at 1 uM
Summary of the method: (§2)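 Recombinant kinases were screened in a commercial profiling panel with the compound at a single concentration of 1 μM. The read-out is percent inhibition of each enzyme's kinase activity.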

[9] = molecular target: RAC-alpha serine/threonine-protein kinase (Homo sapiens) (UniProt P31749); assay: Inhibition of AKT at 1 uM
[10] = molecular target: Protein DBF4 homolog A (Homo sapiens) (UniProt Q9UBU7); assay: Inhibition of ASK at 1 uM
Protein DBF4 homolog A (Homo sapiens), sequence (Q9UBU7 whole entry): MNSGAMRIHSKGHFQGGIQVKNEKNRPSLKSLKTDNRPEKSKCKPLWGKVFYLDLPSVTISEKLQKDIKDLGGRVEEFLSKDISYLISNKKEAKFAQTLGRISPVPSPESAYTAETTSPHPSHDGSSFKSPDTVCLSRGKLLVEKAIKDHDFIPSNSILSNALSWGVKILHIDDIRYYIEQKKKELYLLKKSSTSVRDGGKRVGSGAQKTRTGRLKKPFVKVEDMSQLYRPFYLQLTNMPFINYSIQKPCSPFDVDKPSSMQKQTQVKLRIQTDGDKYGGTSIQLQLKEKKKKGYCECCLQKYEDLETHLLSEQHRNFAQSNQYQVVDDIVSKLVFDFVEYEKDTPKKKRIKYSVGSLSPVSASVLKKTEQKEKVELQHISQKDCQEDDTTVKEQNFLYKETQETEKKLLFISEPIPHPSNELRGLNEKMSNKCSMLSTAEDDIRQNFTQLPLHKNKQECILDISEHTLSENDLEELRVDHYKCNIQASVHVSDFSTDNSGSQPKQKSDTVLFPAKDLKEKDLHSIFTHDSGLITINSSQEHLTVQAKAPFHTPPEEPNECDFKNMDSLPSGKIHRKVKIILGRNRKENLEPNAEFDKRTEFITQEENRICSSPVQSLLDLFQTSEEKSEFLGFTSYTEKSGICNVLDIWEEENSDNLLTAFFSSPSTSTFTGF

[11] = molecular target: Tyrosine-protein kinase BTK (Homo sapiens) (UniProt Q06187); assay: Inhibition of BTK at 1 uM
Tyrosine-protein kinase BTK (Homo sapiens), sequence (Q06187 whole entry): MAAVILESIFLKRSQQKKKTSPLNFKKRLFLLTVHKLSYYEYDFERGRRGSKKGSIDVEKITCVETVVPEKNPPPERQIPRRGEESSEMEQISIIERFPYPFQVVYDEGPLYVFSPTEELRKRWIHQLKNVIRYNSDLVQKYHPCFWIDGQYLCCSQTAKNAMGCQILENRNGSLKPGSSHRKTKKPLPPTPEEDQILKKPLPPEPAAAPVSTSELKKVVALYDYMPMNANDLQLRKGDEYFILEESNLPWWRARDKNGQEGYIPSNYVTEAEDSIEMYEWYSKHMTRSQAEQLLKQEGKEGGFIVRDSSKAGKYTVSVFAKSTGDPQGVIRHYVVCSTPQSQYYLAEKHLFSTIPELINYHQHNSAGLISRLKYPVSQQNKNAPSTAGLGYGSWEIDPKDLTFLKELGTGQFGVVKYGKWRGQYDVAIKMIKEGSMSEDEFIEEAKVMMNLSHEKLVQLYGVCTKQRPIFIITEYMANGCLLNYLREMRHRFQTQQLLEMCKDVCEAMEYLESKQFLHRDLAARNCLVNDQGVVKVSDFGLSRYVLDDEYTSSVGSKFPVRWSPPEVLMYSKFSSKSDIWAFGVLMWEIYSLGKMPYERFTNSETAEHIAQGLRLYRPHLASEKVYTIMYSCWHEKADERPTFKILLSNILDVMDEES

[12] = molecular target: RAF proto-oncogene serine/threonine-protein kinase (Homo sapiens) (UniProt P04049); assay: Inhibition of human c-RAF at 1 uM
RAF proto-oncogene serine/threonine-protein kinase (Homo sapiens), sequence (P04049 whole entry): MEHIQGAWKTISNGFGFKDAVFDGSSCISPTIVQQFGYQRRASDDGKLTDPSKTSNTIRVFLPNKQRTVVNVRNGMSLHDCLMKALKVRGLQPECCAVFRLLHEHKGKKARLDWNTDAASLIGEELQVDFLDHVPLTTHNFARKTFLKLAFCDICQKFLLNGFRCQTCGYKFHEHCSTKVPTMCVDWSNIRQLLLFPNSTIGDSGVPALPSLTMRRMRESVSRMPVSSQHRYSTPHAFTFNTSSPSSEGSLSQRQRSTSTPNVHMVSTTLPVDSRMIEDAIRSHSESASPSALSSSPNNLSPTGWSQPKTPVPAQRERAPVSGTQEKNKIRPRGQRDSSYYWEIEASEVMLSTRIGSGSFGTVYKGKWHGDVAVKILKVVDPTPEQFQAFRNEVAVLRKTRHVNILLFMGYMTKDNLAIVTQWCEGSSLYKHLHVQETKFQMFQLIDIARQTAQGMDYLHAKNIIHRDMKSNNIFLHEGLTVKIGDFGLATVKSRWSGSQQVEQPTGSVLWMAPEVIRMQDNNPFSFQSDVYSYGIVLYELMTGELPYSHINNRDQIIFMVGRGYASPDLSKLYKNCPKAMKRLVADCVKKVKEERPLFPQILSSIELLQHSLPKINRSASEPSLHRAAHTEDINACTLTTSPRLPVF

[13] = molecular target: Calcium/calmodulin-dependent protein kinase type IV (Homo sapiens) (UniProt Q16566); assay: Inhibition of human CaMK4 at 1 uM
[14] = molecular target: Cyclin-dependent kinase 1/cyclin B1 (Homo sapiens) (UniProt P06493+P14635); assay: Inhibition of human CDK1/cyclinB at 1 uM; type: protein-complex assay; summary of the method: as §2
Cyclin-dependent kinase 1/cyclin B1 (Homo sapiens), sequence (P06493 whole entry, looked up): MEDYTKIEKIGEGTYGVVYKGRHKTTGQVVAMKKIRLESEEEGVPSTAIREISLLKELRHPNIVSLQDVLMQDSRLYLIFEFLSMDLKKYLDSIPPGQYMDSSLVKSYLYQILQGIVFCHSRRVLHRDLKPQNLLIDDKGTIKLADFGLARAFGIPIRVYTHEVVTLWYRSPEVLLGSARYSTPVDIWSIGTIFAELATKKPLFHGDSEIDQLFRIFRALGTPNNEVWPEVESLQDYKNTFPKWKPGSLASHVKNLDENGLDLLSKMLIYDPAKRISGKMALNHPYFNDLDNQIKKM
Cyclin-dependent kinase 1/cyclin B1 (Homo sapiens), sequence (P14635 whole entry, looked up): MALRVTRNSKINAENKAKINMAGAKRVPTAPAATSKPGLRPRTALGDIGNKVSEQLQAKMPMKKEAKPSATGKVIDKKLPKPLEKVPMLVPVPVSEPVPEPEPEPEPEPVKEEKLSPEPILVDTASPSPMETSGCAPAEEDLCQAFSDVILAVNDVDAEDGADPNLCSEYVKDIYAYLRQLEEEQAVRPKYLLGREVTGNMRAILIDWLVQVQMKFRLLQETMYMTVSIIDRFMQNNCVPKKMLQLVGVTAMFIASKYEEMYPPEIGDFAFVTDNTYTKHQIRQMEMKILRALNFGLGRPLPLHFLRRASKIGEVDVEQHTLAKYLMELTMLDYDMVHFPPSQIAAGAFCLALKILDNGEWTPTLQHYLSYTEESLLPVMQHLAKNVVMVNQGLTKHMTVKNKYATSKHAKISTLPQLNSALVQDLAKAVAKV

[15] = molecular target: Cyclin-dependent kinase 2 (Homo sapiens) (UniProt P24941); assay: Inhibition of human CDK2/cyclinA at 1 uM
[16] = molecular target: Cyclin-dependent kinase 2 (Homo sapiens) (UniProt P24941); assay: Inhibition of human CDK2/cyclinE at 1 uM
[17] = molecular target: Cyclin-dependent kinase 3 (Homo sapiens) (UniProt Q00526); assay: Inhibition of human CDK3/cyclinE at 1 uM
Cyclin-dependent kinase 3 (Homo sapiens), sequence (Q00526 whole entry, looked up): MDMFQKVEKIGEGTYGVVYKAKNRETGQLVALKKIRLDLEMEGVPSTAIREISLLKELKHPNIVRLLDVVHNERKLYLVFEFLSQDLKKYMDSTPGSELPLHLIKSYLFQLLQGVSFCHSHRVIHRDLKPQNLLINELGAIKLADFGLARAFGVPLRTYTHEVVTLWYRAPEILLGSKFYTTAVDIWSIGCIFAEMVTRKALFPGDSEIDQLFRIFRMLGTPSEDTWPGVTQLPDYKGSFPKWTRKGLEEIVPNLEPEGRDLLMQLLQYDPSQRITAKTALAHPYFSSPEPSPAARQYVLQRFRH

Homo sapiens = species on record: Homo sapiens; assay: Inhibition of human CDK5/p35 at 1 uM; summary of the method: as §2
[18] = molecular target: CDK6/cyclin D3 (Homo sapiens) (UniProt P30281+Q00534); assay: Inhibition of human CDK6/cyclinD3 at 1 uM; type: protein-complex assay
[19] = molecular target: Cyclin-dependent kinase 7 (Homo sapiens, UniProt P50613); assay: Inhibition of human CDK7/cyclinH/MAT1 at 1 uM; summary of the method: as §2
Cyclin-dependent kinase 7, sequence (P50613 whole entry): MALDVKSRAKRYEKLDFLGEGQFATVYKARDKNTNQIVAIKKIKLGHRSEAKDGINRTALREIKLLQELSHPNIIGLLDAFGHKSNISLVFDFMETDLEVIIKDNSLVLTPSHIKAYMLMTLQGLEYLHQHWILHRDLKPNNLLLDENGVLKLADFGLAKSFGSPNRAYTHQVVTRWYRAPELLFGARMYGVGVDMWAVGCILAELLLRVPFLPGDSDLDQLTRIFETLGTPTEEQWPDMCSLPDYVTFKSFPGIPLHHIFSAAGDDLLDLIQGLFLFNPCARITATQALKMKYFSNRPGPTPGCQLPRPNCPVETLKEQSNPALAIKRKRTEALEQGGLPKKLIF

[20] = molecular target: Serine/threonine-protein kinase Chk1 (Homo sapiens) (UniProt O14757); assay: Inhibition of CHK1 at 1 uM; summary of the method: as §2
[21] = molecular target: Proto-oncogene tyrosine-protein kinase Src (Homo sapiens) (UniProt P12931); assay: Inhibition of human cSRC at 1 uM
Proto-oncogene tyrosine-protein kinase Src (Homo sapiens), sequence (P12931 2-536 limits assumed): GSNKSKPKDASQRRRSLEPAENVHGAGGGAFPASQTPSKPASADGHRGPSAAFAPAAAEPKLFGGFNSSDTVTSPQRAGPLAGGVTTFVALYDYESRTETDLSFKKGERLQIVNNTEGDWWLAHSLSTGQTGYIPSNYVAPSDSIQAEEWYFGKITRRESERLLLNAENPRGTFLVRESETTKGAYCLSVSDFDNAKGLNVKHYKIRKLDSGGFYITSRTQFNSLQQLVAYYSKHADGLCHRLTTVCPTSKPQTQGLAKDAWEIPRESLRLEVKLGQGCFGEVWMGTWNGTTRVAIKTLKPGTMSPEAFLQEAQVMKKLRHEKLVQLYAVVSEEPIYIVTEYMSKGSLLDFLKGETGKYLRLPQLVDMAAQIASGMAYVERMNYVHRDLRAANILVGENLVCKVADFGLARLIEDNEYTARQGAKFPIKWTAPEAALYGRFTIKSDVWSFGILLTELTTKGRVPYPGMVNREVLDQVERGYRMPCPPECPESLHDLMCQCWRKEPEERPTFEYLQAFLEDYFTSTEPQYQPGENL

[22] = molecular target: Epidermal growth factor receptor (Homo sapiens) (UniProt P00533); assay: Inhibition of human EGFR at 1 uM
[23] = molecular target: Ephrin type-A receptor 2 (Homo sapiens) (UniProt P29317); assay: Inhibition of EphA2 at 1 uM
[24] = molecular target: Ephrin type-B receptor 2 (Homo sapiens) (UniProt P29323); assay: Inhibition of EphB2 at 1 uM
[25] = molecular target: Glycogen synthase kinase-3 beta (Homo sapiens, UniProt P49841); assay: Inhibition of human GSK3-beta at 1 uM; summary of the method: as §2
[26] = molecular target: Tyrosine-protein kinase Fyn (Homo sapiens) (UniProt P06241); assay: Inhibition of Fyn at 1 uM
[27] = molecular target: Insulin receptor (Homo sapiens) (UniProt P06213); assay: Inhibition of IR at 1 uM
[28] = molecular target: Insulin-like growth factor 1 receptor (Homo sapiens) (UniProt P08069); assay: Inhibition of IGF1R at 1 uM
[29] = molecular target: Inhibitor of nuclear factor kappa-B kinase subunit beta (Homo sapiens) (UniProt O14920); assay: Inhibition of human IKK-beta at 1 uM
[30] = molecular target: Tyrosine-protein kinase JAK3 (Homo sapiens) (UniProt P52333); assay: Inhibition of JAK3 at 1 uM
[31] = molecular target: Protein kinase C theta type (Homo sapiens) (UniProt Q04759); assay: Inhibition of PKCtheta at 1 uM
Protein kinase C theta type (Homo sapiens), sequence (Q04759 whole entry, looked up): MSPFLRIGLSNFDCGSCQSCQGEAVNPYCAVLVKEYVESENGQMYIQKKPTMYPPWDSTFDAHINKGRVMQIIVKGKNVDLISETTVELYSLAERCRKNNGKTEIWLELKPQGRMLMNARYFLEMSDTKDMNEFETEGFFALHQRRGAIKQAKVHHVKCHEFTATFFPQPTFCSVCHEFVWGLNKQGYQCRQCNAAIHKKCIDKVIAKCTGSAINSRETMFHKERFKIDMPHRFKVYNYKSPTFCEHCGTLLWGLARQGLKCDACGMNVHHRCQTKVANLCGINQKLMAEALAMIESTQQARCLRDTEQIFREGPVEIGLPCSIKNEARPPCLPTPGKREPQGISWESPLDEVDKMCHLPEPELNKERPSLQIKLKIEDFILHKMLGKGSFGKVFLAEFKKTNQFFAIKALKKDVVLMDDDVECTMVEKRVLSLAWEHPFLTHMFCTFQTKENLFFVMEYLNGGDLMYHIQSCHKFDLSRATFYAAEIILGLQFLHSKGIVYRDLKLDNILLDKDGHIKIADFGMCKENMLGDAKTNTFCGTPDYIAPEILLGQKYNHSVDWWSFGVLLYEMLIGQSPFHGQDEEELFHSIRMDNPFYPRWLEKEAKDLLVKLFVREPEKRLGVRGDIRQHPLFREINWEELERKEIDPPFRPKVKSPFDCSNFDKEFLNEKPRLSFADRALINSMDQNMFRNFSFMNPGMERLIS

[32] = molecular target: Mitogen-activated protein kinase 8 (Homo sapiens) (UniProt P45983); assay: Inhibition of human JNK1alpha1 at 1 uM

CS(=O)(=O)c1cccc(CNc2nc(Nc3ccc4c(c3)CCC(=O)N4)ncc2C(F)(F)F)c1
Activity [1]: 1 | Activity [2]: 2.2 | Activity [3]: 0.3 | Activity [4]: 0.5 | Activity [5]: 27% | Time (NIH3T3): 33.1 min | IC50 [6]: > 1000 nM | inhibition [7]: 8% | inhibition [8]: 29% | inhibition [9]: 0% | inhibition [10]: 1% | inhibition [11]: 11% | inhibition [12]: 0% | inhibition [13]: 0% | inhibition [14]: 77% | inhibition [15]: 50% | inhibition [16]: 44% | inhibition [17]: 44% | inhibition (Homo sapiens): 0% | inhibition [18]: 15% | inhibition [19]: 86% | inhibition [20]: 13% | inhibition [21]: 1% | inhibition [22]: 0% | inhibition [23]: 15% | inhibition [24]: 11% | inhibition [25]: 64% | inhibition [26]: 28% | inhibition [27]: 27% | inhibition [28]: 21% | inhibition [29]: 56% | inhibition [30]: 27% | inhibition [31]: 36% | inhibition [32]: 4%
